Here are results for four molecules from ChEMBL document CHEMBL1221173, “Dynamic imaging of protease activity with fluorescently quenched activity-based probes” (Nat Chem Biol, 2005).

Activity calls are given as the source filed them. No cut-off for these calls is given here.

Data set [1] addresses Procathepsin L (Homo sapiens) (UniProt P07711). Put plainly: Inhibition of human cathepsin L using Z-FR-AMC substrate assessed as inhibition association constant by fluorimetric assay. The gist of the method:
(§1)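 Cathepsin B or L (1 nM final) with inhibitor at 10–2,000 nM plus 10 µM substrate (Z-RR-AMC for B, Km 114 µM; Z-FR-AMC for L, Km 7.1 µM), 3.5% DMSO. AMC fluorescence (Ex 370/Em 460 nm) read continuously for 30 min. k_app from inhibition curves converted to k_ass = k_app(1+[S]/K_M).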

Data set [2] deals with Cathepsin B (Bos taurus) (UniProt P07688). Put plainly: Inhibition of bovine cathepsin B using Z-RR-AMC substrate assessed as inhibition association constant by fluorimetric assay. The gist of the method: as §1
In data set [3] the target is Procathepsin L (Homo sapiens) (UniProt P07711). The data set is described as follows: Binding affinity to human recombinant cathepsin L assessed as protein labeling at 0.1 to 10 uM after 30 mins using SDS-PAGE and Typhoon laser flatbed canning method. The gist of the method:
(§2)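 Recombinant enzyme (cathepsin B, bovine, 0.4 µg; cathepsin L, human, 0.7 µg) in pH 5.5 acetate buffer (50 mM acetate, 2 mM DTT, 5 mM MgCl₂). Optional 30 min pretreatment at 25 °C with general papain-family inhibitor JPM-OEt (25 µM), or DMSO. Probe at increasing concentrations for 30 min. Stopped with SDS sample buffer, SDS-PAGE, gel fluorescence scanned.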

Data set [4] addresses Cathepsin B (Bos taurus) (UniProt P07688). Put plainly: Binding affinity to bovine recombinant cathepsin B assessed as protein labeling at 0.1 to 10 uM after 30 mins using SDS-PAGE and Typhoon laser flatbed canning method. A digest of the protocol:
as §2

In data set [5] the target is Cathepsin S (Homo sapiens) (UniProt P25774). The data set is described as follows: Binding affinity to recombinant cathepsin S assessed as protein labeling at 0.1 to 10 uM after 30 mins using SDS-PAGE and Typhoon laser flatbed canning method.
Chain of Cathepsin S (Homo sapiens) (P25774 115-331 limits assumed): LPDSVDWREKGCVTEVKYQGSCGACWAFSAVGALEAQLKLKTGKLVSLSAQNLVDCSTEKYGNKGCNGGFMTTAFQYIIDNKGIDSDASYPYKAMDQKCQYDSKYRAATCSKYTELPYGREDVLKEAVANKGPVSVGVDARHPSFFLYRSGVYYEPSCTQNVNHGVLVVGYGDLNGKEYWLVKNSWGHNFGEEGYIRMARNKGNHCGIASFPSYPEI
The target of data set [6] is Cathepsin B (Mus musculus) (UniProt P10605). Put plainly: Binding affinity to cathepsin B in mouse NIH/3T3 cells assessed as protein labeling at 1 uM after 30 mins using SDS-PAGE and Typhoon laser flatbed canning method. Type of data set: cell-based. The settings on record: NIH3T3. The gist of the method:
(§3)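 NIH-3T3 monolayers seeded one day before. Pretreated 1 h with JPM-OEt (50 µM) or 0.1% DMSO, then probe added to medium at pH 7.4 (final DMSO 0.2%) for the indicated times. Cells PBS-washed and lysed in SDS sample buffer, then boiled. Equal protein run on 12% SDS-PAGE, gel scanned at Ex/Em 532/580 nm.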

Data set [7] addresses T1, Procathepsin L (Mus musculus) (UniProt P06797).
T1 sequence (whole entry): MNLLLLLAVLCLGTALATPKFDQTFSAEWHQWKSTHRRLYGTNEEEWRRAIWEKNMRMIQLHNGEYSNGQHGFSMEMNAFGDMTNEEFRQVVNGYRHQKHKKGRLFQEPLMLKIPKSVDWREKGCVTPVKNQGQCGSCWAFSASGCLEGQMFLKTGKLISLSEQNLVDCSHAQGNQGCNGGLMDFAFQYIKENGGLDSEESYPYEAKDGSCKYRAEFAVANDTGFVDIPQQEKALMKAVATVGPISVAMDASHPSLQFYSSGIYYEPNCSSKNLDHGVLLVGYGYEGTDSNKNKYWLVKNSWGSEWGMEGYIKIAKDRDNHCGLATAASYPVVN
Put plainly: Binding affinity to cathepsin L in mouse NIH/3T3 cells assessed as protein labeling at 1 uM after 30 mins using SDS-PAGE and Typhoon laser flatbed canning method. Type of data set: cell-based. The following applies: NIH3T3. A digest of the protocol:
as §3

Data set [8] in a line: Cytotoxicity against mouse NIH/3T3 cells. Type of data set: cell-based. The following applies: nih3t3.
Data set [9] concerns the target Cathepsin B (Mus musculus) (UniProt P10605). Put plainly: Binding affinity to cathepsin B in mouse NIH/3T3 cells monolayers assessed as protein labeling at 1 uM after 4 to 5 hrs by fluorescence microscopy. Type of data set: cell-based. The following applies: NIH3T3. A digest of the protocol:
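Live NIH-3T3 cells on glass coverslips, pretreated 1 h with JPM-OEt (50 µM) or 0.1% DMSO. Probe (1 µM) added to growth medium, pH 7.4, for 4–5 h. Moved to phenol red-free medium with LysoTracker (50 nM final) for lysosome co-localization, then imaged by inverted fluorescence microscopy. Some cells first washed 3 h in medium with JPM-OEt or DMSO.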

Data set [10] has as its target Cathepsin B (Homo sapiens) (UniProt P07858). The data set is described as follows: Binding affinity to cathepsin B in 8 day old human MCF10A cells grown on reconstituted basement membrane assessed as protein labeling exposed to 1 uM for 3 hrs followed by washing overnight with growth media by confocal fluorescence microscopy. The following applies: MCF-10A. Type of data set: cell-based. The gist of the method: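 Day 8 three-dimensional MCF-10A cultures on reconstituted basement membrane, grown without probe. Treated with 1 µM probe for 3 h in assay medium (2% horse serum, 5 ng/ml EGF), washed overnight, then cold-methanol fixed. Immunostained overnight at 4 °C with rabbit anti-human cathepsin B, then secondary antibody and DAPI. Imaged by confocal microscopy.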

Data set [11] in a line: Binding affinity to recombinant cathepsin X assessed as protein labeling at 0.1 to 10 uM after 30 mins using SDS-PAGE and Typhoon laser flatbed canning method.
The target in data set [12] is Procathepsin L (Homo sapiens) (UniProt P07711). Put plainly: Binding affinity to cathepsin L in human MCF10A cells grown on reconstituted basement membrane exposed to 1 uM compounds assessed as protein labeling after 3 days by confocal fluorescence microscopy. The settings on record: MCF-10A.
Chain of Procathepsin L (Homo sapiens) (P07711 114-333 limits assumed): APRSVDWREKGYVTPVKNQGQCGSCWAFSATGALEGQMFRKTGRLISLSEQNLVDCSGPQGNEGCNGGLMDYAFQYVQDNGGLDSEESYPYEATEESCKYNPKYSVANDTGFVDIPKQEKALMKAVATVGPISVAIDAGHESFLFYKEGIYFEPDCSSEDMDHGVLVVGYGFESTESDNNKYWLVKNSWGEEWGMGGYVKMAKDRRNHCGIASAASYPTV
In data set [13] the target is Cathepsin B (Homo sapiens) (UniProt P07858). The data set is described as follows: Binding affinity to cathepsin B in human MCF10A cells grown on reconstituted basement membrane exposed to 1 uM compounds assessed as protein labeling after 3 days by confocal fluorescence microscopy. The following applies: MCF-10A.

Chain of Cathepsin B (Mus musculus) (P10605 80-333 limits assumed): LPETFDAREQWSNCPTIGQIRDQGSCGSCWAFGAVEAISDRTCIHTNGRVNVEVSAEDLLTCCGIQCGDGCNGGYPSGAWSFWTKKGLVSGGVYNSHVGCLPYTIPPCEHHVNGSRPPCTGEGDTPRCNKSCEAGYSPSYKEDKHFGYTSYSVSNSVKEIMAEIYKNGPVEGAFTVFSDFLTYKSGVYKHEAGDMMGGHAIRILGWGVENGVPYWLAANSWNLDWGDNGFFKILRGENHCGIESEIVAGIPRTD

On to `COc1ccc(-c2ccc3n2[B-](F)(F)[N+]2=C(C)C(CCC(=O)NCCCCCC(=O)NCCCC[C@@H](NC(=O)[C@@H](Cc4ccccc4)NC(=O)OC(C)(C)C)C(=O)COC(=O)c4c(C)cccc4C)=C(C)C2=C3)cc1`, for which the INH amounted to 1180 M⁻¹ s⁻¹ in [1] and 212 M⁻¹ s⁻¹ in data set [2].
For `COc1ccc(-c2ccc3n2[B-](F)(F)[N+]2=C(C)C(CCC(=O)NCCCCCC(=O)NCCCC[C@@H](NC(=O)[C@H](N)Cc4ccccc4)C(=O)COC(=O)c4c(C)cccc4C)=C(C)C2=C3)cc1` the same measures were 296000 M⁻¹ s⁻¹ and 38500 M⁻¹ s⁻¹.
With `COc1ccc(-c2ccc3n2[B-](F)(F)[N+]2=C(C)C(CCC(=O)NCCCCCC(=O)NCCCC[C@@H](NC(=O)[C@@H](Cc4ccccc4)NC(=O)OCc4ccccc4)C(=O)COC(=O)c4c(C)cccc4C)=C(C)C2=C3)cc1`, the INH in data set [1] amounted to 2580 M⁻¹ s⁻¹; in data set [2], 1260 M⁻¹ s⁻¹. For the same molecule, the result in data set [3], in data set [4], in [5], in [6], in data set [7] and in data set [9] was Active. Moreover, the outcome in data set [10], in data set [11], in data set [12] and in [13] was Active. Besides, in data set [8], the Activity entry was “Non-toxic”.
For `COc1ccc(-c2ccc3n2[B-](F)(F)[N+]2=C(C)C(CCC(=O)NCCCCCC(=O)NCCCC[C@@H](NC(=O)[C@@H](Cc4ccccc4)NC(=O)OCc4ccccc4)C(=O)COC(=O)CNC(=O)C4CCN(S(=O)(=O)c5ccccc5-c5c6cc/c(=[N+](/C)c7ccccc7)cc-6oc6cc(Nc7ccccc7)ccc56)CC4)=C(C)C2=C3)cc1`, the results for the INH in [1] and in data set [2] were 7000 M⁻¹ s⁻¹ and 275 M⁻¹ s⁻¹, respectively. For the same molecule, the result in data set [3], in data set [4], in [5], in data set [7], in data set [9] and in data set [11] was Active. For the same molecule, the result in [12] and in [13] was Active. Further, the outcome in [6] was inactive. Besides, the Activity result in data set [8] is listed as “Non-toxic”.
